Results on 25 molecules are retold here after ChEMBL document CHEMBL1146260, “Synthesis and antifungal activity of 1H-indole-4,7-diones” (2007).

Molecules are shown by their SMILES. Values after ≈ are worked out from the molar mass of the structure shown.

Holding throughout (format): functional
In one assay the test system is Pichia kudriavzevii. Kind of assay: Antifungal activity against Candida krusei Berkout KCCM 11655 after 1 day by 2-fold broth dilution method. To be noted: KCCM 11655, 24 h. The essentials:
(§1)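 MIC by 2-fold broth dilution in modified Sabouraud dextrose broth; inoculum about 1 · 10⁵ cells/mL; final drug concentrations […]; 37 °C, read after 1 day; 5-fluorocytosine run as standard agent.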

In another assay the test system is Candida albicans. Kind of assay: Antifungal activity against Candida albicans Berkout KCCM 50235 after 1 day by 2-fold broth dilution method. The settings on record: KCCM 50235, 24 h. The gist of the method:
as §1

Another assay has as its system Cryptococcus neoformans. Kind of assay: Antifungal activity against Cryptococcus neoformans KCCM 50564 after 1 day by 2-fold broth dilution method. The settings on record: KCCM 50564, 24 h. The essentials:
as §1
A general note: Dilution methods test growth across graded concentrations, often in twofold steps.

The test system of another assay is Candida tropicalis. Kind of assay: Antifungal activity against Candida tropicalis Berkout KCCM 50662 after 1 day by 2-fold broth dilution method. To be noted: KCCM 50662, 24 h. The essentials: as §1
In another assay the test system is Aspergillus niger. Kind of assay: Antifungal activity against Aspergillus niger KCTC 1231 after 2 days by 2-fold broth dilution method. To be noted: KCTC 1231, 48 h. The essentials: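 Two-fold broth dilution MIC in modified Sabouraud dextrose broth, inoculum about 1 · 10⁵ cells/mL, final agent range […]; incubated at 37 °C, MIC read after 2 days; 5-fluorocytosine as standard agent.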

One may read the MIC as the lowest concentration found to suppress growth. A higher MIC goes with a need for much substance. For `COC(=O)c1cn(-c2ccc(Br)cc2)c2c1C(=O)C(C)=C(C)C2=O`, the MIC amounted to 50 µg/mL (≈ 129 µM) in the assay with Pichia kudriavzevii; 50 µg/mL (≈ 129 µM) against Candida albicans; 50 µg/mL (≈ 129 µM) against Cryptococcus neoformans; 6.3 µg/mL (≈ 16.2 µM) with Candida tropicalis; 3.2 µg/mL (≈ 8.24 µM) in the assay with Aspergillus niger.
For the molecule `COC(=O)c1cn(-c2ccc(I)cc2)c2c1C(=O)C(C)=C(C)C2=O`, the MIC in the assay on Pichia kudriavzevii is 50 µg/mL (≈ 115 µM); in the assay on Candida albicans it was 25 µg/mL (≈ 57.4 µM); with Cryptococcus neoformans, 50 µg/mL (≈ 115 µM); in the assay with Candida tropicalis it was 12.5 µg/mL (≈ 28.7 µM); against Aspergillus niger it was 100 µg/mL (≈ 230 µM).
As to `COC(=O)c1cn(-c2ccc(OC)cc2)c2c1C(=O)C(C)=C(C)C2=O`, the MIC is 3.2 µg/mL (≈ 9.43 µM) in the assay with Pichia kudriavzevii; greater than 100 µg/mL in the assay with Candida albicans; 100 µg/mL (≈ 295 µM) in the assay with Cryptococcus neoformans; 50 µg/mL (≈ 147 µM) in the assay on Candida tropicalis; greater than 100 µg/mL with Aspergillus niger.
For `COC(=O)c1cn(-c2ccc(C)c(C)c2)c2c1C(=O)C(C)=C(C)C2=O`, the MIC with Pichia kudriavzevii was 0.8 µg/mL (≈ 2.37 µM); in the assay with Candida albicans, 12.5 µg/mL (≈ 37.1 µM); in the assay with Cryptococcus neoformans, 1.6 µg/mL (≈ 4.74 µM); against Candida tropicalis, greater than 100 µg/mL; with Aspergillus niger, 6.3 µg/mL (≈ 18.7 µM).
The like results for `CCc1ccc(-n2cc(C(=O)OC)c3c2C(=O)C(C)=C(C)C3=O)cc1` were, in that order, 50 µg/mL (≈ 148 µM), 25 µg/mL (≈ 74.1 µM), 50 µg/mL (≈ 148 µM), 50 µg/mL (≈ 148 µM) and 3.2 µg/mL (≈ 9.48 µM).
For `O=C1C(Sc2ccccc2)=C(Sc2ccccc2)C(=O)c2[nH]ccc21`, the MIC with Pichia kudriavzevii was greater than 100 µg/mL; against Candida albicans, greater than 100 µg/mL; in the assay with Cryptococcus neoformans, 12.5 µg/mL (≈ 34.4 µM); against Candida tropicalis, greater than 100 µg/mL; against Aspergillus niger, 50 µg/mL (≈ 138 µM).
Consider `COC(=O)c1cn(C)c2c1C(=O)C(C)=C(C)C2=O`, for which the MIC in the assay with Pichia kudriavzevii was 3.2 µg/mL (≈ 12.9 µM); in the assay on Candida albicans it was greater than 100 µg/mL; in the assay on Cryptococcus neoformans, 1.6 µg/mL (≈ 6.47 µM); against Candida tropicalis, greater than 100 µg/mL; with Aspergillus niger, greater than 100 µg/mL.
Consider `O=C1C(Sc2ccc(Cl)cc2)=C(Sc2ccc(Cl)cc2)C(=O)c2[nH]ccc21`, for which the MIC is 25 µg/mL (≈ 57.8 µM) in the assay on Pichia kudriavzevii; greater than 100 µg/mL in the assay with Candida albicans; 3.2 µg/mL (≈ 7.4 µM) in the assay on Cryptococcus neoformans; 12.5 µg/mL (≈ 28.9 µM) against Candida tropicalis; greater than 100 µg/mL in the assay with Aspergillus niger.
As for `CCOC(=O)c1cn(C)c2c1C(=O)C(C)=C(C)C2=O`, the MIC in the assay on Pichia kudriavzevii was 50 µg/mL (≈ 191 µM); in the assay with Candida albicans it was greater than 100 µg/mL; against Cryptococcus neoformans, 100 µg/mL (≈ 383 µM); in the assay on Candida tropicalis, 25 µg/mL (≈ 95.7 µM); in the assay on Aspergillus niger it was greater than 100 µg/mL.
Turning to `COC(=O)c1cn(-c2ccc(F)cc2)c2c1C(=O)C(C)=C(C)C2=O`, the MIC with Pichia kudriavzevii was 3.2 µg/mL (≈ 9.78 µM); against Candida albicans, greater than 100 µg/mL; in the assay on Cryptococcus neoformans, 3.2 µg/mL (≈ 9.78 µM); with Candida tropicalis, greater than 100 µg/mL; in the assay with Aspergillus niger it was 12.5 µg/mL (≈ 38.2 µM).
`O=C1C(Sc2ccc(Br)cc2)=C(Sc2ccc(Br)cc2)C(=O)c2[nH]ccc21`: the MIC was greater than 100 µg/mL against Pichia kudriavzevii; greater than 100 µg/mL against Candida albicans; 3.2 µg/mL (≈ 6.14 µM) in the assay with Cryptococcus neoformans; greater than 100 µg/mL in the assay on Candida tropicalis; 12.5 µg/mL (≈ 24 µM) with Aspergillus niger.
For the molecule `CCOC(=O)C(C#N)C1=C(Cl)C(=O)C(C)=C(C)C1=O` (stereo not given), the MIC against Pichia kudriavzevii is 100 µg/mL (≈ 355 µM); in the assay on Candida albicans, greater than 100 µg/mL; against Cryptococcus neoformans, 25 µg/mL (≈ 88.7 µM); against Candida tropicalis, greater than 100 µg/mL; against Aspergillus niger it was greater than 100 µg/mL.
As for `Cc1cccc(SC2=C(Sc3cccc(C)c3)C(=O)c3[nH]ccc3C2=O)c1`, the MIC in the assay with Pichia kudriavzevii was greater than 100 µg/mL; against Candida albicans, greater than 100 µg/mL; with Cryptococcus neoformans it was 3.2 µg/mL (≈ 8.17 µM); with Candida tropicalis, 12.5 µg/mL (≈ 31.9 µM); with Aspergillus niger, 50 µg/mL (≈ 128 µM).
For `O=C1C(Sc2ccc(F)c(F)c2)=C(Sc2ccc(F)c(F)c2)C(=O)c2[nH]ccc21`, the MIC was 12.5 µg/mL (≈ 28.7 µM) against Pichia kudriavzevii; greater than 100 µg/mL against Candida albicans; 50 µg/mL (≈ 115 µM) against Cryptococcus neoformans; greater than 100 µg/mL against Candida tropicalis; greater than 100 µg/mL against Aspergillus niger.
In the case of `O=C1C(Sc2cccc(Cl)c2)=C(Sc2cccc(Cl)c2)C(=O)c2[nH]ccc21`, the MIC was 25 µg/mL (≈ 57.8 µM) against Pichia kudriavzevii; 6.3 µg/mL (≈ 14.6 µM) against Candida albicans; 3.2 µg/mL (≈ 7.4 µM) with Cryptococcus neoformans; 1.6 µg/mL (≈ 3.7 µM) with Candida tropicalis; 25 µg/mL (≈ 57.8 µM) with Aspergillus niger.
With `O=C1C(Sc2ccc(O)cc2)=C(Sc2ccc(O)cc2)C(=O)c2[nH]ccc21`, the MIC against Pichia kudriavzevii was greater than 100 µg/mL; against Candida albicans it was 50 µg/mL (≈ 126 µM); against Cryptococcus neoformans, 25 µg/mL (≈ 63.2 µM); against Candida tropicalis, 50 µg/mL (≈ 126 µM); with Aspergillus niger, greater than 100 µg/mL.
Consider `COC(=O)C(C#N)C1=C(Cl)C(=O)C(C)=C(C)C1=O` (stereo not given), for which the MIC in the assay on Pichia kudriavzevii is 100 µg/mL (≈ 374 µM); against Candida albicans, greater than 100 µg/mL; against Cryptococcus neoformans, 6.3 µg/mL (≈ 23.5 µM); against Candida tropicalis, greater than 100 µg/mL; in the assay with Aspergillus niger it was greater than 100 µg/mL.
With `COC(=O)c1cn(-c2ccccc2)c2c1C(=O)C(C)=C(C)C2=O`, the MIC in the assay with Pichia kudriavzevii was 1.6 µg/mL (≈ 5.17 µM); against Candida albicans it was 3.2 µg/mL (≈ 10.3 µM); in the assay on Cryptococcus neoformans it was 6.3 µg/mL (≈ 20.4 µM); in the assay with Candida tropicalis, 12.5 µg/mL (≈ 40.4 µM); with Aspergillus niger, 25 µg/mL (≈ 80.8 µM).
On to `O=C1C(Sc2ccc(F)cc2)=C(Sc2ccc(F)cc2)C(=O)c2[nH]ccc21`, for which the MIC was 3.2 µg/mL (≈ 8.01 µM) in the assay with Pichia kudriavzevii; greater than 100 µg/mL in the assay with Candida albicans; 6.3 µg/mL (≈ 15.8 µM) in the assay on Cryptococcus neoformans; 25 µg/mL (≈ 62.6 µM) in the assay on Candida tropicalis; 100 µg/mL (≈ 250 µM) with Aspergillus niger.
The like results for `Cc1ccc(SC2=C(Sc3ccc(C)c(C)c3)C(=O)c3[nH]ccc3C2=O)cc1C` were, in that order, greater than 100 µg/mL, greater than 100 µg/mL, 50 µg/mL (≈ 119 µM), greater than 100 µg/mL and 100 µg/mL (≈ 238 µM).
In the same order, the values of `COC(=O)c1cn(-c2ccc(C(C)C)cc2)c2c1C(=O)C(C)=C(C)C2=O` are 100 µg/mL (≈ 285 µM), 12.5 µg/mL (≈ 35.6 µM), 100 µg/mL (≈ 285 µM), 12.5 µg/mL (≈ 35.6 µM) and 3.2 µg/mL (≈ 9.11 µM).
For the molecule `COC(=O)c1cn(-c2ccc(Cl)cc2)c2c1C(=O)C(C)=C(C)C2=O`, the MIC was found to be 0.8 µg/mL (≈ 2.33 µM) with Pichia kudriavzevii; 12.5 µg/mL (≈ 36.4 µM) in the assay with Candida albicans; 12.5 µg/mL (≈ 36.4 µM) with Cryptococcus neoformans; 12.5 µg/mL (≈ 36.4 µM) in the assay with Candida tropicalis; 25 µg/mL (≈ 72.7 µM) in the assay on Aspergillus niger.
Turning to `COC(=O)c1cn(-c2ccc(C)cc2)c2c1C(=O)C(C)=C(C)C2=O`, the MIC was 3.2 µg/mL (≈ 9.9 µM) in the assay on Pichia kudriavzevii; greater than 100 µg/mL in the assay with Candida albicans; 0.8 µg/mL (≈ 2.47 µM) against Cryptococcus neoformans; greater than 100 µg/mL in the assay with Candida tropicalis; greater than 100 µg/mL in the assay with Aspergillus niger.
On to `COC(=O)c1cn(-c2ccc(OC(F)(F)F)cc2)c2c1C(=O)C(C)=C(C)C2=O`, for which the MIC was 6.3 µg/mL (≈ 16 µM) against Pichia kudriavzevii; greater than 100 µg/mL in the assay on Candida albicans; 1.6 µg/mL (≈ 4.07 µM) against Cryptococcus neoformans; greater than 100 µg/mL in the assay with Candida tropicalis; 3.2 µg/mL (≈ 8.14 µM) in the assay with Aspergillus niger.
Turning to `Nc1nc(=O)[nH]cc1F` [FLUCYTOSINE], the MIC against Pichia kudriavzevii came out at 6.3 µg/mL (≈ 48.8 µM); with Candida albicans it was 6.3 µg/mL (≈ 48.8 µM); against Cryptococcus neoformans it was 12.5 µg/mL (≈ 96.8 µM); against Candida tropicalis, 12.5 µg/mL (≈ 96.8 µM); in the assay with Aspergillus niger, 50 µg/mL (≈ 387 µM).
